The source made the active and inactive calls. No cut-off for these calls is given here.
Columns and labels:
[1] = molecular target: Telomerase reverse transcriptase (Homo sapiens) (UniProt O14746); assay: Inhibition of telomerase activity in human H1299 cell free extract at 10 uM by modified TRAP assay
Procedure, shortened: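 TRAP assay using total cell lysate from H1299 lung cancer cells as the telomerase source, with protein measured against BSA standards. Compounds tested at 10 µM. Controls were lysate without inhibitor (positive) and RNase A-treated extract without inhibitor (negative).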

[2] = molecular target: Telomerase reverse transcriptase (Homo sapiens) (UniProt O14746); assay: Residual activity of human TERT in H1299 cells at 1 uM after 24 hrs by SEAP reporter gene assay
[3] = molecular target: Telomerase reverse transcriptase (Homo sapiens) (UniProt O14746); assay: Residual activity of human TERT in H1299 cells at 100 uM after 24 hrs by SEAP reporter gene assay
[4] = molecular target: Telomerase reverse transcriptase (Homo sapiens) (UniProt O14746); assay: Residual activity of human TERT in H1299 cells at 10 uM after 24 hrs by SEAP reporter gene assay
[5] = Growth of human H1299 cells at 100 uM 48 hrs by MTT assay; settings: NCI-H1299, 48 h
PC-3 = assay: Cytotoxicity against human PC3 cells after 48 hrs by SRB assay; type: functional, cell-based; settings: PC-3, 48 h
Procedure, shortened: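 PC-3 cells grown in RPMI1640 with 10% FBS at 37 °C, 5% CO₂. Seeded in medium with 5% FBS; after 24 h, one plate fixed with 10% TCA as T₀. Compound or 0.1% DMSO vehicle added for 48 h, then TCA fixation and 0.4% SRB in 1% acetic acid. Dye solubilized in 10 mM Trizma base, absorbance read at 515 nm. IC50 is the concentration giving 50% reduction of the protein gain in controls.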

[6] = Growth of human H1299 cells at 10 uM after 48 hrs by MTT assay; settings: NCI-H1299, 48 h
[7] = Growth of human H1299 cells at 1 uM after 48 hrs by MTT assay; settings: NCI-H1299, 48 h

Sequence of Telomerase reverse transcriptase (Homo sapiens) (O14746 whole entry): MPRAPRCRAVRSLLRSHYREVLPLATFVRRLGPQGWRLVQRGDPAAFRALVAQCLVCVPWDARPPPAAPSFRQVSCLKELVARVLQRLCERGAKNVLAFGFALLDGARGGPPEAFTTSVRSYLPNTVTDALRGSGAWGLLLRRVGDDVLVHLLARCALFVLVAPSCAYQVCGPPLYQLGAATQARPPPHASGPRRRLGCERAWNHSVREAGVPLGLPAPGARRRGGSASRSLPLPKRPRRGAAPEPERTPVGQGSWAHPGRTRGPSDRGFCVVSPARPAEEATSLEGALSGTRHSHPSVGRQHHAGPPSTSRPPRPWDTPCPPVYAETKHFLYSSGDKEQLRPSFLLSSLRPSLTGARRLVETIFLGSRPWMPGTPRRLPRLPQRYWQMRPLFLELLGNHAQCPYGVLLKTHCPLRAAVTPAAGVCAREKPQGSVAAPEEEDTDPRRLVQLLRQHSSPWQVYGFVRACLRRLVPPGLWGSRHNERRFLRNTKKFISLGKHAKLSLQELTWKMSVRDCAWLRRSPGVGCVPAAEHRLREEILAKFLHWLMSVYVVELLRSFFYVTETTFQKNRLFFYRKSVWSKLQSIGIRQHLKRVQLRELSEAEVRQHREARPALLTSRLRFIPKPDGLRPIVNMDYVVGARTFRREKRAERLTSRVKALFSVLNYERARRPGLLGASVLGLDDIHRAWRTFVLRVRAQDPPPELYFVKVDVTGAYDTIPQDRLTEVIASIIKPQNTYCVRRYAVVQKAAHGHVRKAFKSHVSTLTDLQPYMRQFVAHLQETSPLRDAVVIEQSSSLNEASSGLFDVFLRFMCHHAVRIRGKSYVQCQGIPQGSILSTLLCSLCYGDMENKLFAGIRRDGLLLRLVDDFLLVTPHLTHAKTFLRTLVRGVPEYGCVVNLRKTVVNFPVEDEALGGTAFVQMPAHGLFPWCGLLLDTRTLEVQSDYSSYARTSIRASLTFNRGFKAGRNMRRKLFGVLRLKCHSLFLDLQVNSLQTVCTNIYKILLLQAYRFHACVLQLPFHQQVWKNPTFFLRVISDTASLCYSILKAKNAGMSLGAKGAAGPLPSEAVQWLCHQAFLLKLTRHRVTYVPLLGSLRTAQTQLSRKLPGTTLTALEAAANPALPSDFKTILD

Structure (SMILES)	inhibition [1]	residual activity [2]	residual activity [3]	residual activity [4]	growth, % of control at 100 µM [5]	IC50 (PC-3)	growth, % of control at 10 µM [6]	growth, % of control at 1 µM [7]
Cc1ccc(C(=O)Nc2c(NC(=O)CN(C)CC3OCCO3)ccc3c2C(=O)c2ccccc2C3=O)cc1	inactive	100%	10%	76%	3%	1.46 µM	88%	104%
O=C(CCl)Nc1ccc2c(c1NC(=O)c1cccc(Cl)c1)C(=O)c1ccccc1C2=O	inactive	80%	3%	6%	0%	3.51 µM	5%	89%
O=C(CCl)Nc1ccc2c(c1NC(=O)c1cccc(C(F)(F)F)c1)C(=O)c1ccccc1C2=O	inactive	99%	0%	4%	3%	5.68 µM	5%	94%
Cc1ccc(C(=O)Nc2c(NC(=O)CN(C)C)ccc3c2C(=O)c2ccccc2C3=O)cc1	inactive	99%	9%	78%	0%	3.92 µM	88%	106%
O=C(CCl)Nc1ccc2c(c1NC(=O)CSc1ccccc1)C(=O)c1ccccc1C2=O	inactive	80%	0%	3%	0%	5.39 µM	5%	88%
O=C(CCl)Nc1ccc2c(c1NC(=O)COc1ccccc1)C(=O)c1ccccc1C2=O	inactive	82%	4%	72%	4%	> 20 µM	66%	101%
